Assay results taken from paper PMC4021529 (British Journal of Cancer, 2014).
“Also recorded” adds a separate entry of the source.

How the values were obtained:
Assay type in all cases: in vivo, human
[1] = QTcF interval, triplicate 12-lead ECG; conditions: for maximal mean change (±s.d.) from baseline in QTcF: 2 h post-administration, first two courses
advanced solid tumours = assay: Objective tumour response; conditions: for median PFS: all dose groups
How it was run: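 Patients with advanced solid tumours at two Taiwanese sites. Test compound given as a 2-h IV infusion on day 1 (schedule A) or days 1 and 8 (schedule B), every 3 weeks. CT or MRI at baseline and at the end of every other course, assessed by RECIST 1.0. PFS estimated by Kaplan–Meier.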

Adverse events = assay: Adverse events
[2] = schedule A, 100 mg (n=3), irrespective of relatedness
[3] = schedule A, 250 mg (n=6), irrespective of relatedness
[4] = schedule A, 300 mg (n=17), irrespective of relatedness
[5] = schedule A, 350 mg (n=3), irrespective of relatedness
[6] = schedule A, total (n=32), irrespective of relatedness

## CC[C@@H]1C(=O)N(C)c2cnc(Nc3ccc(C(=O)N[C@H]4CC[C@H](N5CCN(CC6CC6)CC5)CC4)cc3OC)nc2N1C(C)C [volasertib]
[1]; first course
  QTcF at 8-h post-dose assessment: returned to baseline levels
[1]; in vivo
  clinically relevant cardiac AEs related to a prolonged QT interval: No related clinically relevant cardiac AEs
[1]; schedule A, 300 mg
  maximal mean change (±s.d.) from baseline in QTcF: 21.0 (±10.6) ms
[1]; schedule B, 150 mg
  maximal mean change (±s.d.) from baseline in QTcF: 14.9 (±11.7) ms
Advanced solid tumours; 59 treated patients, both schedules
  partial responses in the study: two pre-treated patients; also recorded: Two partial responses
Advanced solid tumours; bladder urothelial cancer with lymph node metastasis, 50 mg schedule B
  duration of stable disease, individual patient: > 8 months
Advanced solid tumours; overall, both schedules
  patients with stable disease as best overall response: 26 (44.1%) patients (%)
Advanced solid tumours; schedule A
  patients with stable disease as best overall response: 14 (43.8%) patients (%)
  median PFS: 49 days
Advanced solid tumours; schedule B
  patients with stable disease as best overall response: 12 (44.4%) patients (%)
  median PFS: 56 days
Advanced solid tumours; ureteral urothelial carcinoma (wild-type FGFR3), 350 mg schedule A, two courses
  best response of individual patient: partial response
Adverse events; all due to underlying cancer, none considered related to volasertib
  deaths during the study: three deaths
Adverse events; [2]
  Abdominal pain grade 3, number of patients: 1 n
  Anaemia grade 3, number of patients: 1 n
  Fatigue grade 3, number of patients: 1 n
  Neutropenia grade 3, number of patients: 1 n
  Thrombocytopenia grade 3, number of patients: 1 n
  Upper GI haemorrhage grade 3, number of patients: 1 n
Adverse events; [3]
  Anaemia grade 3, number of patients: 3 n
  Anaemia grade 4, number of patients: 1 n
  Hypokalaemia grade 3, number of patients: 1 n
  Ileus grade 3, number of patients: 1 n
  Leukopenia grade 4, number of patients: 1 n
  Neutropenia grade 4, number of patients: 2 n
  Thrombocytopenia grade 3, number of patients: 1 n
  Thrombocytopenia grade 4, number of patients: 1 n
Adverse events; [4]
  Abdominal pain grade 3, number of patients: 2 n
  Anaemia grade 3, number of patients: 2 n
  Anaemia grade 4, number of patients: 2 n
  Fatigue grade 3, number of patients: 1 n
  Febrile neutropenia grade 3, number of patients: 1 n
  Febrile neutropenia grade 4, number of patients: 1 n
  Infection grade 3, number of patients: 1 n
  Leukopenia grade 3, number of patients: 7 n
  Neutropenia grade 3, number of patients: 5 n
  Neutropenia grade 4, number of patients: 5 n
  Pain grade 3, number of patients: 1 n
  Thrombocytopenia grade 3, number of patients: 7 n
  Thrombocytopenia grade 4, number of patients: 2 n
Adverse events; [5]
  Anaemia grade 3, number of patients: 2 n
  Anaemia grade 4, number of patients: 1 n
  Febrile neutropenia grade 3, number of patients: 1 n
  Leukopenia grade 3, number of patients: 2 n
  Neutropenia grade 4, number of patients: 3 n
  Thrombocytopenia grade 3, number of patients: 1 n
  Thrombocytopenia grade 4, number of patients: 2 n
Adverse events; schedule A, all doses
  drug-related anaemia, incidence: 40.6%
  drug-related leukopenia, incidence: 56.3%
  drug-related neutropenia, incidence: 56.3%
  drug-related thrombocytopenia, incidence: 62.5%
Adverse events; [6]
  Abdominal pain grade 3, number of patients: 3 (9.4) n (%)
  Anaemia grade 3, number of patients: 8 (25.0) n (%)
  Anaemia grade 4, number of patients: 4 (12.5) n (%)
  Fatigue grade 3, number of patients: 2 (6.3) n (%)
  Febrile neutropenia grade 3, number of patients: 2 (6.3) n (%)
  Febrile neutropenia grade 4, number of patients: 1 (3.1) n (%)
  Hypokalaemia grade 3, number of patients: 1 (3.1) n (%)
  Ileus grade 3, number of patients: 1 (3.1) n (%)
  Infection grade 3, number of patients: 1 (3.1) n (%)
  Leukopenia grade 3, number of patients: 9 (28.1) n (%)
  Leukopenia grade 4, number of patients: 1 (3.1) n (%)
  Neutropenia grade 3, number of patients: 6 (18.8) n (%)
  Neutropenia grade 4, number of patients: 10 (31.3) n (%)
  Pain grade 3, number of patients: 1 (3.1) n (%)
  Thrombocytopenia grade 3, number of patients: 10 (31.3) n (%)
  Thrombocytopenia grade 4, number of patients: 5 (15.6) n (%)
